# Source: PubChem (several laboratories)
# Sampled rows, rich in hits. Any-hit rate of the full collection: about 2%.
# CRFR2-BP ag = agonists of human CRF-binding protein/CRF-R2 receptor complex; HEK293 CRF-R2/CRF-BP, calcium dye fluorescence (FLIPR); percent of saturating CRF peptide response; activation, % at 13.2 µM; 350,000 compounds, 0.46% hits;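 active = activation of at least 50%, plus an integration ratio under a set limit after plate pattern correction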;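 also: plate controls were neutral control wells without compound for no effect and CRF at EC100 for full effect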
# CRFBP-R2 block = CRF-BP/CRF-R2 complex antagonism | inhibition, % at 11.8 µM | HEK293 CRF-R2/CRF-BP, CRF-induced calcium fluorescence | AID 588475 | 350,000 compounds, 0.59% hits;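 active = inhibition of the ligand-induced calcium signal above about 50% at the single tested concentration, limit read from the data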
# GPR7 antag = blocks human GPR7 receptor signaling; GPR7-expressing cells, fluorescence antagonist assay; inhibition, % at 4.4 µM; 290,000 compounds, 1.1% hits; in the data active = inhibition above about 16%, passing the limit was not always enough;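 also: cells stimulated with the agonist NPW; 0% = agonist with vehicle and 100% = vehicle without agonist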
# TRPML3 agonist = activates the human TRPML3 channel | HEK293 TRPML3-YFP, Fluo-8 calcium fluorescence; 100% = the carbachol control signal | activation, % at 3 µM | 220,000 compounds, 0.29% hits;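 active = activation above its plate's cutoff, the mean activation of the plate's test wells plus 3 SD, cut at about 12% in these data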;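 also: 0% = DMSO only wells and 100% = carbachol wells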
# Target sequence (Q8TDD5 whole entry, looked up): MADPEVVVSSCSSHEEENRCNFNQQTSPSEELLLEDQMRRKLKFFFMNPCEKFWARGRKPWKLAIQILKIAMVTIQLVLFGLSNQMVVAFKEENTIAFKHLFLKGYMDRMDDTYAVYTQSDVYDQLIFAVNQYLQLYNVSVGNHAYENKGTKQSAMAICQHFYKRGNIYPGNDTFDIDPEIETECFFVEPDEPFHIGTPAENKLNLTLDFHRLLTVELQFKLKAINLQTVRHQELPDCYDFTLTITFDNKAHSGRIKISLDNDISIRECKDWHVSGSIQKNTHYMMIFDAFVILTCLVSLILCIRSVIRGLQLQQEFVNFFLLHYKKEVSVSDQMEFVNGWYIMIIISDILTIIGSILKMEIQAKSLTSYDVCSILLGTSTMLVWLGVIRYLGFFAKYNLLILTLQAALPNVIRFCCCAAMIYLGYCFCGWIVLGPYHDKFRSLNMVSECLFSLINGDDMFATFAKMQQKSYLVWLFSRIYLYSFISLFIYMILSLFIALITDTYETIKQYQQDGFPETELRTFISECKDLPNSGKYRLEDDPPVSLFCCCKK
#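 Test system: HEK293 cells stably carrying human TRPML3-YFP; Doses: single dose, 3 µM final nominal compound, 0.3% DMSO final; Schedule: dye loading 1 h 37 °C then 30 min ambient, 125 s read; Technique: Fluo-8 calcium fluorescence; Benchmarks: high control carbachol 87 µM, low control DMSO.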
# zfTRPN1 agonist = agonists of zebrafish TRPN1 channel; HEK293 zebrafish TRPN1-YFP, Fluo-8 calcium fluorescence; 100% = response to 87 µM carbachol; activation, % at 3 µM; 220,000 compounds, 0.18% hits; AID 1424;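 active = activation above its plate's cutoff, the mean activation of test wells on that plate plus 3 SD, cut at about 19% in these data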;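 also: 0% = DMSO alone and 100% = 87 µM carbachol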
#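 Material: zebrafish TRPN1-YFP in HEK293 cells; Doses: single test compound dose, 3 µM nominal, 0.3% DMSO; Timing: dye loading 1 h at 37 °C, then 30 min room temperature; Technique: intracellular calcium fluorescence with Fluo-8; Benchmarks: high carbachol 87 µM, low DMSO alone.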
# GPR7 antag conf = human GPR7 antagonism, confirmation assay; shares compounds with GPR7 antag; GPR7-expressing cells, calcium fluorescence antagonist mode; inhibition, % at 4.4 µM; 2,400 compounds, 52% hits; in the data active = inhibition above about 24%;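 also: stimulated with the GPR7 agonist NPW; 0% = agonist plus vehicle and 100% = vehicle alone without agonist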
# MCHR1 antag = counter-screen for GPR7 antagonists: antagonists of human MCHR1. inhibition, % at 4.4 µM. MCHR1-expressing cells, fluorescence antagonist assay. shares compounds with GPR7 antag. 2,400 compounds, 62% hits; in the data active = inhibition above about 22%;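 also: 0% = vehicle with agonist and 100% = vehicle without agonist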
# Starred values were filed as active, the others as inactive; nt = no result shown.
SMILES,CRFR2-BP ag,CRFBP-R2 block,GPR7 antag,TRPML3 agonist,zfTRPN1 agonist,GPR7 antag conf,MCHR1 antag
CC(OC(=O)c1cnc(Cl)c(Cl)c1)C(=O)NCc1ccccc1 (configuration not stated),1,17,nt,nt,nt,nt,nt
NCCSc1c(-c2ccc(F)cc2)[nH]c2ccccc12,3,-27,25*,1,0,41*,38*
CCOc1ccc(C(=O)Nc2cccc3ncccc23)cc1Br,-8,-15,26*,1,2,3,9
S=C(NCCC(c1ccccc1)c1ccccc1)Nc1cccc(Cl)c1,3,-58,-4,1,1,nt,nt
CC1CCC(C(C)C)C(OCC(O)CN2CCOCC2)C1 (configuration not stated),2,-5,-4,0,0,nt,nt
CC(C)CN(C(=O)COC(=O)CCc1c[nH]c2ccccc12)c1c(N)n(Cc2ccccc2)c(=O)[nH]c1=O,-1,-4,nt,nt,nt,nt,nt
CCN1CCN(C(c2ccccc2OC)c2nnnn2C2CCCCC2)CC1 (configuration not stated),0,-8,30*,0,-1,7,8
CCOc1ccc(-c2nnc(N)s2)cc1,0,-4,29*,-1,-2,-4,-4
COC(=O)c1ccc(OCC2c3cc(OC)c(OC)cc3CCN2C(=O)C2CC2)cc1 (configuration not stated),1,15,27*,0,0,43*,29*
CCc1cc(C(=O)N2CCN(S(=O)(=O)c3ccc(Cl)cc3)CC2)sc1C,0,11,nt,nt,nt,nt,nt
CCC(c1nnnn1Cc1ccc(F)cc1)N1CCN(C2CCCCC2)CC1 (configuration not stated),-1,9,46*,0,0,43*,29*
Nc1n[nH]c(N)c1N=Nc1cccc(C(F)(F)F)c1,-1,6,41*,nt,nt,38*,36*
CCCCn1c(=N)n(CC(O)COc2ccccc2)c2ccccc21 (configuration not stated),2,-25,10,0,0,nt,nt
CCC(C)(C)n1nnnc1C(c1ccccc1)N1CCN(Cc2ccccc2)CC1 (configuration not stated),2,-8,7,0,0,nt,nt
O=[N+]([O-])c1ccc(C2=NN(CCO)C(=Nc3ccc(OC(F)(F)F)cc3)SC2)cc1,2,-2,28*,0,2,54*,37*
O=c1[nH]c2ccccc2c(O)c1Cc1ccccc1,-2,-2,22*,1,0,0,-4
Cc1ccc(NCC(=O)N/N=C/c2ccc(OC(=O)c3ccco3)cc2)cc1,0,15,31*,0,0,31*,11
CCOC(=O)c1cc2nc(OCC)nc(OCC)c2[nH]1,-1,4,nt,nt,nt,nt,nt
COc1ccc(N=C/C=C2\C=C(c3ccccc3)OC(C)(C)O2)cc1,1,6,29*,0,0,-10,5
CN1CCN(S(=O)(=O)c2ccc3ccccc3c2)CC1,0,-29,4,1,0,nt,nt
CCCc1c(O)c2ccccc2[nH]c1=O,-3,1,-12,1,1,nt,nt
CN1CCN(c2ccc(Cl)cc2NC(=O)c2cccc(S(=O)(=O)N(C)C)c2)CC1,-2,4,24*,1,3,16,13
CCOC(=O)[C@H]1[C@H]2COc3ccc(OC)cc3[C@@H]2N2C(=O)CN(CCc3c[nH]c4ccccc34)C(=O)[C@@]12C,-1,-9,nt,nt,nt,nt,nt
CCCCCc1ccc(-c2cn(Cc3ccc(C(=O)c4ccccc4)cc3)nn2)cc1,7,-3,9,nt,nt,nt,nt
O=C(CSc1ccccc1)Nc1ccc2c(c1)C(=O)NC2=O,0,2,27*,nt,nt,37*,36*
SMILES,CRFR2-BP ag,CRFBP-R2 block,GPR7 antag,TRPML3 agonist,zfTRPN1 agonist,GPR7 antag conf,MCHR1 antag
Oc1ccccc1-c1cc(C(F)(F)C(F)F)[nH]n1,4,-2,6,1,2,nt,nt
CC(=O)/C(N=Nc1c(C)n(C)n(-c2ccccc2)c1=O)=C(\C)O,0,-4,28*,0,-2,0,-4
Cc1cn([C@H]2C[C@H](O)[C@@H](CNCc3ccc(F)c(N4CCOCC4)c3)O2)c(=O)[nH]c1=O,0,11,nt,nt,nt,nt,nt
Cc1cc(NC(=O)COC(=O)c2c(C)noc2C)ccc1Br,0,-1,36*,0,1,18,25*
CCN(CC)C1=CC(=[N+]2CCCC2)CC(C)(C)C1,-1,17,-14,1,0,nt,nt
CC1CCN(C(=O)COc2ccc3ccccc3c2Br)CC1,nt,nt,-9,nt,nt,nt,nt
CC1CCN(CCOCCOc2ccc(Br)cc2Cl)CC1,-2,-12,29*,0,0,32*,37*
COc1ccc([N+](=O)[O-])cc1Nc1ncnc2ccccc12,-2,26,1,1,0,nt,nt
N=C1C=CC(=C(c2ccc(N)cc2)c2ccc(N)cc2)C=C1,2,-2,nt,nt,nt,nt,nt
O=C(CSC1=NCCS1)NC(NC(=O)CSC1=NCCS1)c1ccccc1,-1,-35,29*,-2,-2,2,-1
O=C(c1cc(-c2cccnc2)nc2ccccc12)N1CCCc2ccccc21,-1,-5,24*,-1,-1,5,23*
CCN1CCN(c2ccc(S(=O)(=O)N3CCCCC3)cc2NC(=O)COc2ccc(Cl)c(C)c2)CC1,0,-3,23*,nt,nt,51*,43*
CC(C)NC(=O)NC(=O)CSc1nnc(COc2ccccc2F)n1C(C)C1CC2CCC1C2 (configuration not stated),-1,-40,32*,-1,-2,28*,54*
c1ccc(Nc2ccccc2Nc2ccccn2)nc1,1,-2,53*,68*,88*,-4,-6
CN1C(=O)C(/C(N)=N/NC(=O)c2ccccc2)C2CC1(C)Oc1ccccc12 (configuration not stated),-1,14,99*,0,0,9,-3
COc1cccc(NC(=O)COC(=O)c2c3c(nc4ccccc24)CCC(C)C3)c1 (configuration not stated),0,-45,39*,-2,-2,26*,63*
Nc1ncnc2c1ncn2[C@@H]1O[C@H](CNCC#Cc2ccccc2)[C@@H](O)[C@H]1O,1,-12,nt,nt,nt,nt,nt
O=C1CCC2c3[nH]c4ccccc4c3CCN12 (configuration not stated),27,3,nt,nt,nt,nt,nt
